Source: ChEMBL document CHEMBL4811241, “Revisiting Pyrazolo[3,4-d]pyrimidine Nucleosides as Anti-Trypanosoma cruzi and Antileishmanial Agents” (J Med Chem, 2021)

Experiments:
[1] = Cytotoxicity against Swiss mouse peritoneal macrophages assessed as cell detachment, lysis and granulation measured after 5 days by microscopic analysis; assay type: cell-based, Peritoneal macrophage; conditions: time 5 day
How it was run: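 Scored within the Leishmania macrophage assay over 5 days: detachment, lysis and granulation judged semi-quantitatively by microscopy across at least 500 cells. CC50 derived from % reduction in normal cells versus untreated wells.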

[2] = Cytotoxicity against human MRC-5 SV2 cells assessed as reduction in cell growth measured after 3 days by resazurin dye based fluorometric analysis; conditions: time 3 day
Leishmania infantum = experiment: Antileishmanial activity against amastigote form of Leishmania infantum MHOM/MA(BE)/67 infected in Swiss mouse peritoneal macrophages assessed as reduction in parasite growth treated at 2 hrs post-infection and measured after 5 days by Giemsa staining based microscopic analysis; assay type: functional, organism-based; conditions: MHOM/MA(BE)/67, Peritoneal macrophage
How it was run: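 Swiss mouse peritoneal macrophages, harvested after 2-day potato-starch stimulation, infected 48 h after plating; compounds added 2 h post-infection.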

Trypanosoma cruzi = experiment: Antitrypanosomal activity against nifurtimox-sensitive Trypanosoma cruzi Tulahuen CL2 infected in human MRC-5 SV2 cells assessed as inhibition of parasite growth measured after 7 days by spectrophotometric analysis; assay type: functional, organism-based; conditions: Tulahuen CL2, MRC-5 SV2, 168 h
[3] = Selectivity index, ratio of CC50 for human MRC-5 SV2 cells to IC50 for antitrypanosomal activity against nifurtimox-sensitive Trypanosoma cruzi Tulahuen CL2 infected in human MRC-5 SV2 cells; assay type: toxicity, cell-based; conditions: read-out: Ratio CC50/IC50
How it was run: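 Ratio of MRC-5SV2 CC50 (3-day resazurin assay) to IC50 against T. cruzi amastigotes in MRC-5SV2 cells (7-day CPRG assay).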

Compound | CC50 at 120 h [1] | CC50 at 72 h [2] | IC50 (Leishmania infantum) | IC50 (Trypanosoma cruzi) | selectivity ratio [3]
O=c1[nH]cnc2c1cnn2[C@@H]1O[C@H](CO)[C@@H](F)[C@H]1O | > 64 µM | > 64 µM | > 64 µM | > 64 µM | 
CNC(=O)c1nn([C@@H]2O[C@H](CO)[C@@H](O)[C@H]2O)c2ncnc(N)c12 | > 64 µM | > 64 µM | > 64 µM | 4 µM | 16
Cn1cc(-c2nn([C@@H]3O[C@H](CO)[C@@H](O)[C@H]3O)c3ncnc(N)c23)cn1 | > 64 µM | > 64 µM | > 64 µM | 45.3 µM | > 1
Nc1ncnc2c1c(-c1ccc(F)cc1)nn2[C@@H]1O[C@H](CO)[C@@H](O)[C@H]1O | > 64 µM | > 64 µM | > 64 µM | 3.36 µM | > 19
Cc1ccc(-c2nn([C@@H]3O[C@H](CO)[C@@H](O)[C@H]3O)c3ncnc(N)c23)cc1 | > 64 µM | > 64 µM | > 64 µM | 1.77 µM | > 36
Cc1csc(-c2nn([C@@H]3O[C@H](CO)[C@@H](O)[C@H]3O)c3ncnc(N)c23)c1 | > 64 µM | > 64 µM | > 64 µM | 32 µM | > 2
Nc1ncnc2c1c(-c1ccc(Cl)c(Cl)c1)nn2[C@@H]1O[C@H](CO)[C@@H](O)[C@H]1O | > 64 µM | > 64 µM | > 64 µM | 2.82 µM | > 23
Nc1ncnc2c1c(-c1ccc(Cl)cc1)nn2[C@@H]1O[C@H](CO)C[C@H]1O | > 64 µM | > 64 µM | > 64 µM | 1.04 µM | > 61
Nc1ncnc2c1c(-c1cc(F)c(Cl)c(F)c1)nn2[C@@H]1O[C@H](CO)[C@@H](O)[C@H]1O | > 64 µM | > 64 µM | > 64 µM | 1.33 µM | > 17
Nc1ncnc2c1c(C(=O)N1CCCC1)nn2[C@@H]1O[C@H](CO)[C@@H](O)[C@H]1O | > 64 µM | > 64 µM | > 64 µM | > 64 µM | 
Nc1ncnc2c1cnn2[C@@H]1O[C@H](CO)C[C@H]1O | > 64 µM | > 64 µM | > 64 µM | > 64 µM | 
Nc1ncnc2c1c(-c1ccc(F)c(Cl)c1)nn2[C@@H]1O[C@H](CO)[C@@H](O)[C@H]1O | > 64 µM | > 64 µM | > 64 µM | 4.66 µM | > 14
Nc1ncnc2c1c(N1CCCC1)nn2[C@@H]1O[C@H](CO)[C@@H](O)[C@H]1O | > 64 µM | > 64 µM | > 64 µM | > 64 µM | 
CCOc1cc(-c2nn([C@@H]3O[C@H](CO)[C@@H](O)[C@H]3O)c3ncnc(N)c23)ccc1Cl | > 64 µM | > 64 µM | > 64 µM | 45.3 µM | > 1
O=c1[nH]cnc2c1c(Br)nn2[C@@H]1O[C@H](CO)[C@@H](O)[C@H]1O | > 64 µM | > 64 µM | > 64 µM | > 64 µM | 
Cc1cc(-c2nn([C@@H]3O[C@H](CO)[C@@H](O)[C@H]3O)c3ncnc(N)c23)ccc1Cl | > 64 µM | > 64 µM | > 64 µM | 0.81 µM | > 79
Oc1ncnc2[nH]nc(Br)c12 | > 64 µM | > 64 µM | > 64 µM | > 64 µM | 
Nc1ncnc2c1c(-c1ccc(Cl)s1)nn2[C@@H]1O[C@H](CO)[C@@H](O)[C@H]1O | > 64 µM | 47.3 µM | > 64 µM | 2.56 µM | 14
Nc1ncnc2c1c(Br)nn2[C@@H]1O[C@H](CO)C[C@H]1O | > 64 µM | 2.2 µM | > 64 µM | 38.5 µM | 
Nc1ncnc2c1c(C1CC1)nn2[C@@H]1O[C@H](CO)[C@@H](O)[C@H]1O | > 64 µM | > 64 µM | > 64 µM | > 64 µM | 
Nc1ncnc2c1c(Br)nn2[C@H]1C[C@H](O)[C@@H](CO)O1 | > 64 µM | 24.9 µM | > 64 µM | 53.2 µM | 
Nc1ncnc2c1c(-c1ccc(F)c(F)c1)nn2[C@@H]1O[C@H](CO)[C@@H](O)[C@H]1O | > 64 µM | > 64 µM | > 64 µM | 4.24 µM | > 15
Nc1ncnc2c1c(Oc1ccc(Cl)cc1)nn2[C@@H]1O[C@H](CO)[C@@H](O)[C@H]1O | > 64 µM | > 64 µM | > 64 µM | > 64 µM | 

Compound | CC50 at 120 h [1] | CC50 at 72 h [2] | IC50 (Leishmania infantum) | IC50 (Trypanosoma cruzi) | selectivity ratio [3]
Nc1ncnc2c1c(C(F)(F)F)nn2[C@@H]1O[C@H](CO)[C@@H](O)[C@H]1O | > 64 µM | 13.3 µM | > 64 µM | 27 µM | < 1
COc1ccc(-c2nn([C@@H]3O[C@H](CO)[C@@H](O)[C@H]3O)c3ncnc(N)c23)cc1 | > 64 µM | > 64 µM | > 64 µM | 18.2 µM | > 4
O=c1[nH]cnc2c1c(Br)nn2[C@@H]1O[C@H](CO)[C@@H](F)[C@H]1O | > 64 µM | > 64 µM | > 64 µM | > 64 µM | 
Nc1ncnc2c1c(CN1CCOCC1)nn2[C@@H]1O[C@H](CO)[C@@H](O)[C@H]1O | > 64 µM | > 64 µM | > 64 µM | > 64 µM | 
Nc1ncnc2c1c(-c1ccc(Cl)c(C(F)(F)F)c1)nn2[C@@H]1O[C@H](CO)[C@@H](O)[C@H]1O | > 64 µM | > 64 µM | > 64 µM | 43.8 µM | > 1
COc1cc(-c2nn([C@@H]3O[C@H](CO)[C@@H](O)[C@H]3O)c3ncnc(N)c23)ccc1Cl | > 64 µM | > 64 µM | > 64 µM | 1.14 µM | > 56
CCc1nn([C@@H]2O[C@H](CO)[C@@H](O)[C@H]2O)c2ncnc(N)c12 | > 64 µM | > 64 µM | > 64 µM | > 64 µM | 
Nc1ncnc2c1cnn2[C@H]1C[C@H](O)[C@@H](CO)O1 | > 64 µM | > 64 µM | > 64 µM | > 64 µM | 
Nc1ncnc2c1c(-c1cccs1)nn2[C@@H]1O[C@H](CO)[C@@H](O)[C@H]1O | > 64 µM | 32 µM | > 64 µM | 10.4 µM | 3
Nc1ncnc2c1c(-c1nnn[nH]1)nn2[C@@H]1O[C@H](CO)[C@@H](O)[C@H]1O | > 64 µM | > 64 µM | > 64 µM | > 64 µM | 
N#Cc1ccc(-c2nn([C@@H]3O[C@H](CO)[C@@H](O)[C@H]3O)c3ncnc(N)c23)cc1 | > 64 µM | > 64 µM | > 64 µM | 32 µM | > 2
Nc1ncnc2c1c(-c1ccc(Cl)c(F)c1)nn2[C@@H]1O[C@H](CO)[C@@H](O)[C@H]1O | > 64 µM | > 64 µM | > 64 µM | 1.19 µM | > 54
CC(C)c1nn([C@@H]2O[C@H](CO)[C@@H](O)[C@H]2O)c2ncnc(N)c12 | > 64 µM | 10.6 µM | > 64 µM | > 64 µM | < 1
O=c1[nH]cnc2c1c(Br)nn2[C@@H]1O[C@H](CO)C[C@H]1O | > 64 µM | > 64 µM | > 64 µM | > 64 µM | 
CCCCCCCCCCCCCCCCOP(=O)([O-])OCC[N+](C)(C)C [MILTEFOSINE] |  |  | 7.47 µM |  | 
CC(C)(C)c1ccc(-c2nn([C@@H]3O[C@H](CO)[C@@H](O)[C@H]3O)c3ncnc(N)c23)cc1 | > 64 µM | > 64 µM | > 64 µM | > 64 µM | 
Nc1ncnc2c1c(-c1ccc(OC(F)(F)F)cc1)nn2[C@@H]1O[C@H](CO)[C@@H](O)[C@H]1O | > 64 µM | > 64 µM | > 64 µM | 15.6 µM | > 4
N#Cc1cc(-c2nn([C@@H]3O[C@H](CO)[C@@H](O)[C@H]3O)c3ncnc(N)c23)ccc1Cl | > 64 µM | > 64 µM | > 64 µM | > 64 µM | 
Nc1ncnc2c1cnn2[C@@H]1O[C@H](CO)[C@@H](F)[C@H]1O | > 64 µM | > 64 µM | > 64 µM | > 64 µM | 
Nc1ncnc2c1c(C(=O)NCc1ccccc1)nn2[C@@H]1O[C@H](CO)[C@@H](O)[C@H]1O | > 64 µM | > 64 µM | > 64 µM | > 64 µM | 
N#Cc1cc(-c2ccc(-c3nn([C@@H]4O[C@H](CO)[C@@H](O)[C@H]4O)c4ncnc(N)c34)cc2C#N)ccc1Cl | > 64 µM | > 64 µM | > 64 µM | > 64 µM | 
O=c1[nH]cnc2c1cnn2[C@@H]1O[C@H](CO)C[C@H]1O | > 64 µM | > 64 µM | > 64 µM | > 64 µM | 
